The source made the active and inactive calls. The rule behind the calls is not given here.
Columns and labels:
[1] = molecular target: T1, Alpha-1A adrenergic receptor (Homo sapiens, UniProt P35348); assay: Agonist activity at human alpha1A-adrenergic receptor expressed in HEK293 cells assessed as calcium flux by fluorescence assay; format: functional, cell-based
T1 sequence (P35348 whole entry): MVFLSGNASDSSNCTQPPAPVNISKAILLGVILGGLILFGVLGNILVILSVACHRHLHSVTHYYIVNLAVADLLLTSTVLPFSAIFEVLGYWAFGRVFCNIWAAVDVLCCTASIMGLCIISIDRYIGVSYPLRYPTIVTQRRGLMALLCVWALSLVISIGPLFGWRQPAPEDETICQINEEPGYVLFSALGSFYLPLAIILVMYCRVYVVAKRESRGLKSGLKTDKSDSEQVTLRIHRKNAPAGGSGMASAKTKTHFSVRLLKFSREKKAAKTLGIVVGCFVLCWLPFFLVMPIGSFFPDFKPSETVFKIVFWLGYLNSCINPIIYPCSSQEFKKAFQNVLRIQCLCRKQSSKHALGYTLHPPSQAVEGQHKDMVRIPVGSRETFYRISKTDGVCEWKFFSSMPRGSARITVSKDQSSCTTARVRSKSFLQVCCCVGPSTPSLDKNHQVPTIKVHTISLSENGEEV

[2] = molecular target: T2, Beta-3 adrenergic receptor (Homo sapiens, UniProt P13945); assay: Agonist activity at human recombinant beta3-adrenergic receptor expressed in CHO cells assessed as increase of cAMP level after 30 mins; format: functional, cell-based
Target sequence in this assay (P13945 whole entry): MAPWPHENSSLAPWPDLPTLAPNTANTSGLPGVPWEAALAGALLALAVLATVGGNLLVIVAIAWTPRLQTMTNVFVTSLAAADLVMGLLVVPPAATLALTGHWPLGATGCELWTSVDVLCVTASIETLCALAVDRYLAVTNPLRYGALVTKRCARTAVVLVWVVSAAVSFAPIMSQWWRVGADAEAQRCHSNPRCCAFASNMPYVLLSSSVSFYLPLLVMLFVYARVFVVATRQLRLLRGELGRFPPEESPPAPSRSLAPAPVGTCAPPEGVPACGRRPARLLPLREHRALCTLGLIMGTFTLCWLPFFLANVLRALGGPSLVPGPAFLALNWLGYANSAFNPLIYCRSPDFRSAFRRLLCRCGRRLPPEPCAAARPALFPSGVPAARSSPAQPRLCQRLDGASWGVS

[3] = molecular target: T2, Beta-3 adrenergic receptor; assay: Intrinsic activity at human beta3-adrenergic receptor expressed in CHO cells assessed as increase of cAMP level after 30 mins relative to isoproterenol; format: functional, cell-based
How it was run: (§1)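 Stably transfected CHO cells expressing human β1, β2 or β3 or marmoset β3 receptor were grown in Ham's F-12 with 10% FBS and geneticin, seeded at 2×10⁴ cells/well and grown about 20 h. Cells spent 15 min serum-free, then 30 min with compound in medium containing HEPES and isobutylmethylxanthine. Lysate cAMP was measured by kit. […] EC50 is the half-maximal concentration for each compound.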
Target sequence in this assay (P13945 whole entry, looked up): as the sequence (P13945 whole entry) above

Homo sapiens = organism: Homo sapiens; assay: Selectivity ratio of EC50 for human alpha1A-adrenergic receptor to EC50 for human beta3-adrenergic receptor
[4] = molecular target: T3, Alpha-1A adrenergic receptor (Homo sapiens) (UniProt P35348); assay: Intrinsic activity at human alpha1A-adrenergic receptor expressed in HEK293 cells assessed as calcium flux by fluorescence assay relative to norepinephrine; format: functional, cell-based
T3 sequence (whole entry): T1 sequence (P35348 whole entry)

[5] = molecular target: Beta-2 adrenergic receptor (Homo sapiens, UniProt P07550); assay: Agonist activity at human beta2-adrenergic receptor expressed in CHO cells assessed as increase of cAMP level after 30 mins; format: functional, cell-based; how it was run: as §1
Rattus norvegicus [6] = assay: Cardiotoxicity in anesthetized Sprague-Dawley rat assessed as increase in mean blood pressure at 3 mg/kg, iv measured for 30 mins relative to control; format: toxicity, organism-based; settings: in vivo, 0.5 h
How it was run: (§2)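 Male Sprague-Dawley rats (200-300 g) were anesthetized with sodium pentobarbital (50 mg/kg i.p. plus 25 mg/kg s.c.). The compound was injected via the cannulated left femoral vein once BP and HR were stable, and HR and MBP were recorded for 30 min. Results are the maximum % increase or decrease from baseline, as mean ± SEM. Where given, silodosin (0.01 mg/kg iv) preceded the compound.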

[7] = molecular target: Beta-3 adrenergic receptor (Rattus norvegicus, UniProt P26255); assay: Agonist activity at rat beta3-adrenergic receptor
Rattus norvegicus [8] = assay: Cardiotoxicity in anesthetized Sprague-Dawley rat assessed as decrease in heart rate at 3 mg/kg, iv measured for 30 mins relative to control; format: toxicity, organism-based; parameters: scale not given: the % may be the effect or the level left; settings: in vivo, 0.5 h; how it was run: as §2
Rattus norvegicus [9] = assay: Cardiotoxicity in anesthetized Sprague-Dawley rat assessed as increase in heart rate at 3 mg/kg, iv measured for 30 mins relative to control; format: toxicity, organism-based; settings: in vivo, 0.5 h; how it was run: as §2
Rattus norvegicus [10] = assay: Cardiotoxicity in anesthetized Sprague-Dawley rat assessed as decrease in mean blood pressure at 3 mg/kg, iv measured for 30 mins relative to control; format: toxicity, organism-based; parameters: scale not given: the % may be the effect or the level left; settings: in vivo, 0.5 h; how it was run: as §2
[11] = Agonist activity at marmoset beta3-adrenergic receptor; parameters: species or system Callithrix jacchus; how it was run: as §1
[12] = molecular target: Beta-3 adrenergic receptor (Rattus norvegicus) (UniProt P26255); assay: Intrinsic activity at rat beta3-adrenergic receptor relative to isoproterenol
Callithrix jacchus [13] = organism: Callithrix jacchus; assay: Agonist activity at beta3-adrenergic receptor in isolated marmoset urinary bladder smooth muscle assessed as reduction of KCl-induced muscle contraction; format: tissue-based
How it was run: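 Marmosets anesthetized with ketamine hydrochloride (15 mg/kg, i.m.) and exsanguinated. Bladder body strips (about 10-15 mm × 2-5 mm) were held in Krebs-Henseleit gassed with 95% O2/5% CO2 at 37 °C under 1 g resting tension and equilibrated over 30 min. Tension was recorded isometrically. After the top concentration, papaverine (final 10⁻⁴ mol/L) set each strip's maximum relaxation.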

[14] = molecular target: Beta-1 adrenergic receptor (Homo sapiens, UniProt P08588); assay: Agonist activity at human beta1-adrenergic receptor expressed in CHO cells assessed as increase of cAMP level after 30 mins; format: functional, cell-based; how it was run: as §1
Callithrix jacchus [15] = organism: Callithrix jacchus; assay: Agonist activity at marmoset beta3-adrenergic receptor relative to isoproterenol; how it was run: as §1

Chain of Beta-2 adrenergic receptor (P07550 whole entry): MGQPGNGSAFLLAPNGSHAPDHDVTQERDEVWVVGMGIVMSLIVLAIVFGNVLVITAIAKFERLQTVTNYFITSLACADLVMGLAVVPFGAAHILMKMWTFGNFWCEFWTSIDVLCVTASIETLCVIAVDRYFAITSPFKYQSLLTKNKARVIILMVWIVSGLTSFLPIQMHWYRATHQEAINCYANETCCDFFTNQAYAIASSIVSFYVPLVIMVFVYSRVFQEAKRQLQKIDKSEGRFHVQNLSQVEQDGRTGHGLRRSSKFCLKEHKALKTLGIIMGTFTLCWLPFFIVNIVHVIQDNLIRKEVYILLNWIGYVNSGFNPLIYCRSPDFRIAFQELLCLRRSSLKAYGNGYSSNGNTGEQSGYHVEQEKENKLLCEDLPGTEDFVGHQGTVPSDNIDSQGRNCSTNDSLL
Chain of Beta-1 adrenergic receptor (P08588 whole entry): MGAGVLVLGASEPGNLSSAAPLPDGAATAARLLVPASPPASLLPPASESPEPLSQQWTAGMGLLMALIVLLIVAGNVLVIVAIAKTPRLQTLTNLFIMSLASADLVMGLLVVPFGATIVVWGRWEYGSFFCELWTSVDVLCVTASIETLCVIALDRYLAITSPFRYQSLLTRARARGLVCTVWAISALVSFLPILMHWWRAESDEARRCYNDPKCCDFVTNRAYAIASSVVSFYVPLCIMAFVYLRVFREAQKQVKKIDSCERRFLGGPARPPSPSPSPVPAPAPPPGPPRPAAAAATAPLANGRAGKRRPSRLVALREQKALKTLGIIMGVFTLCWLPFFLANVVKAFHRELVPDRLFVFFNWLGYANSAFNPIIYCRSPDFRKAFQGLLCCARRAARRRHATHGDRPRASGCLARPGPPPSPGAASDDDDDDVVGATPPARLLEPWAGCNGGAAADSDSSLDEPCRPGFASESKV
Chain of Beta-3 adrenergic receptor (Rattus norvegicus, UniProt P26255) (P26255 whole entry): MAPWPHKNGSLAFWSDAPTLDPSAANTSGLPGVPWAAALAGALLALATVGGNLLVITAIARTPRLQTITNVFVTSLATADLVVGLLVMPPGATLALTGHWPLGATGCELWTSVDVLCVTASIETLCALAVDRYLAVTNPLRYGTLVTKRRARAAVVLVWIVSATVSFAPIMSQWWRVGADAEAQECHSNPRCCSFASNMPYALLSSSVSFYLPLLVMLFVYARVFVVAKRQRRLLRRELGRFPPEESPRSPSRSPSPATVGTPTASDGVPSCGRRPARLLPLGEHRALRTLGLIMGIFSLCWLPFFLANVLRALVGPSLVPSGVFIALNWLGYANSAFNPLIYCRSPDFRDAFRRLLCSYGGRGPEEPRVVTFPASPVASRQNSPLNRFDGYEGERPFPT
Chain of Beta-3 adrenergic receptor (Rattus norvegicus) (P26255 whole entry): as above

SMILES	EC50 [1]	EC50 [2]	Intrinsic activity [3]	Ratio EC50 (Homo sapiens)	Intrinsic activity [4]	EC50 [5]	EC50 [7]	EC50 [11]	Intrinsic activity [12]	Activity (Callithrix jacchus [13])	EC50 [14]	Intrinsic activity (Callithrix jacchus [15])	Activity (Rattus norvegicus [6])	Activity (Rattus norvegicus [8])	Activity (Rattus norvegicus [9])	Activity (Rattus norvegicus [10])
CS(=O)(=O)Nc1cccc([C@@H](O)CNCCOc2ccc3c(CO)n[nH]c3c2)c1	33 nM	111 nM	–	–	–	–	–	–	–	–	–	–	–	–	–	–
CS(=O)(=O)Nc1cccc([C@@H](O)CNCCOc2ccc3c(C(F)(F)F)n[nH]c3c2)c1	812 nM	64 nM	86%	13	31%	–	–	–	–	–	–	–	–	–	–	–
CC(C)(C)c1n[nH]c2cc(OCCNC[C@H](O)c3cccc(NS(C)(=O)=O)c3)ccc12	> 10000 nM	338 nM	62%	> 30	19%	–	–	–	–	–	–	–	–	–	–	–
CS(=O)(=O)Nc1cccc([C@@H](O)CNCCOc2ccc3c(Cl)n[nH]c3c2)c1	61 nM	43 nM	89%	1.4	91%	–	–	–	–	–	–	–	–	–	–	–
Nc1nc(CC(=O)Nc2ccc(CCNC[C@H](O)c3ccccc3)cc2)cs1 [MIRABEGRON]	–	–	–	–	–	–	–	–	–	–	–	–	3.5%	–	10%	38.3%

More lines, main results first:

EC50 [1]	EC50 [2]	Intrinsic activity [3]	Ratio EC50 (Homo sapiens)	Intrinsic activity [4]	EC50 [5]	EC50 [7]	EC50 [11]	Intrinsic activity [12]	Activity (Callithrix jacchus [13])	EC50 [14]	Intrinsic activity (Callithrix jacchus [15])	SMILES	Activity (Rattus norvegicus [6])	Activity (Rattus norvegicus [8])	Activity (Rattus norvegicus [9])	Activity (Rattus norvegicus [10])
252 nM	40 nM	70%	6.3	60%	–	–	–	–	–	–	–	COc1n[nH]c2cc(OCCNC[C@H](O)c3cccc(NS(C)(=O)=O)c3)ccc12	–	–	–	–
277 nM	71 nM	69%	3.9	59%	–	–	–	–	–	–	–	CCOc1n[nH]c2cc(OCCNC[C@H](O)c3cccc(NS(C)(=O)=O)c3)ccc12	–	–	–	–
> 10000 nM	13 nM	69%	> 769	9.1%	> 10000 nM	535 nM	15 nM	95%	Active	> 10000 nM	75%	CC(C)c1n[nH]c2cc(OCCNC[C@H](O)c3cccc(NS(C)(=O)=O)c3)ccc12	4.7%	1.8%	3.3%	7.6%
> 10000 nM	> 10000 nM	29%	–	6%	–	–	–	–	–	–	–	CS(=O)(=O)Nc1cccc([C@@H](O)CNCCOc2ccc3c(-c4ccccc4)n[nH]c3c2)c1	–	–	–	–
> 10000 nM	66 nM	68%	> 151	4%	–	–	–	–	–	–	–	CS(=O)(=O)Nc1cccc([C@@H](O)CNCCOc2ccc3c(C4CCC4)n[nH]c3c2)c1	–	–	–	–
–	14 nM	78%	61	31%	> 10000 nM	–	–	–	–	> 10000 nM	–	CCc1n[nH]c2cc(OCCNC[C@H](O)c3cccc(NS(C)(=O)=O)c3)ccc12	3.1%	1.6%	9.6%	10.8%
1550 nM	17 nM	72%	91	19%	> 10000 nM	–	–	–	–	> 10000 nM	–	CS(=O)(=O)Nc1cccc([C@@H](O)CNCCOc2ccc3c(C4CC4)n[nH]c3c2)c1	2.7%	3.3%	5.7%	11%

— ChEMBL document CHEMBL3600378 (J Med Chem, 2015)
